Only some compounds are listed: those with a hit (about 2% of all), similar ones and a draw of the others.
ASAP1 inh: inhibitors of human ASAP1 ArfGAP activity. ASAP1-stimulated ARF1 GTP hydrolysis, GDP FP detection. AID 624377. actives 0.19% (n = 360,000). inhibition, % at 16.5 µM. Q9ULH1; in the data active = inhibition above about 25%;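 also: 0% = vehicle with enzyme and substrate and 100% = no enzyme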
Target sequence (Q9ULH1 325-724 limits assumed): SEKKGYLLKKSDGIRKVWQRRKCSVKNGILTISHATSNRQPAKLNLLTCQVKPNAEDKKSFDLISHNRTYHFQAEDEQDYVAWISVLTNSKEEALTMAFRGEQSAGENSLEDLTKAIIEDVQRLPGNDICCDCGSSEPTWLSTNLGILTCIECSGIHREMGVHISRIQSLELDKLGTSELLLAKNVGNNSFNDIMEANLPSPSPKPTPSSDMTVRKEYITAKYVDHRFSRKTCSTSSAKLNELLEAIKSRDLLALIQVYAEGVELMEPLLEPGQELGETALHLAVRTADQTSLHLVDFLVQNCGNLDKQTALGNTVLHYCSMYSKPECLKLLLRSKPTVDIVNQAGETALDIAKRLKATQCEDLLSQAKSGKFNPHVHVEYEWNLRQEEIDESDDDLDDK
UHRF1 binding: blocks human UHRF1 binding to methylated DNA. inhibition, % at 4.4 µM. actives 0.75% (n = 370,000). Q96T88. UHRF1 binding to methylated oligo, TR-FRET. AID 687016;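 also: UHRF1 SRA domain binding a hemimethylated CpG hairpin DNA probe; 0% = median of test compound wells and 100% = reference inhibitor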
ARFGAP1 inh: inhibitors of rat ARFGAP1 | Arfgap1-stimulated ARF1 GTP hydrolysis, GDP FP detection | inhibition, % at 16.5 µM | actives 0.26% (n = 360,000);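 active = inhibition above a per-plate limit, mean inhibition of low control wells plus 3 SD, cut at about 25% in these data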;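 also: 0% = DMSO wells with enzyme and 100% = wells lacking Arfgap1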
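system = rat Arfgap1 catalytic domain, aa 1-136 | technique = FP, GDP Alexa 633 tracer displaced from anti-GDP antibody, 620/688 nm | compound = one concentration, 16.5 µM, DMSO 1.26% | medium = HEPES-based buffer, pH 7.5 | timing = compound-enzyme preincubation 20 min, reaction 120 min, detection 60 min, 25 °C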
MBD2 inh: inhibitors of human MBD2 binding to methylated oligonucleotide. TR-FRET. inhibition, % at 4.4 µM. actives 0.31% (n = 370,000). AID 686964; in the data active = inhibition above about 13%
TCR CD3 inh: inhibitors of human TCR-CD3 interaction; TAMRA-labeled TCR probe fluorescence, biochemical; inhibition, % at 9.4 µM; actives 0.37% (n = 360,000); AID 651800; in the data active = inhibition above about 19%;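 also: recombinant mutant TCR 2C K166C tagged with TAMRA read by polarization; 0% = receptor in buffer alone and 100% = receptor with positive control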
LEDGF integ inh: blocks HIV-1 LEDGF/p75-dependent DNA integration | TR-FRET IN-LEDGF/p75 DNA integration, Eu/Cy5 | inhibition, % at 3.7 µM | actives 0.64% (n = 370,000) | AID 743269;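 active = inhibition above the screen-wide mean plus 3 SD, cut at about 13% in these data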;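 also: signal is the Cy5 over europium emission ratio at 671 and 618 nm; 0% = plate median of compound wells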
UHRF1 DNA bind: inhibits human UHRF1 binding to methylated oligonucleotide, MBD2 counter-screen; shares compounds with MBD2 inh; TR-FRET; inhibition, % at 4.4 µM; actives 25% (n = 1,000);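 also: UHRF1 SRA domain binding a labeled hemimethylated CpG hairpin DNA; 0% = vehicle only and 100% = reference inhibitor with vehicle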
MBD2 DBD conf: confirmation of human MBD2-DBD methylated oligonucleotide binding inhibitors; shares compounds with MBD2 inh; TR-FRET MBD2-DBD binding to methylated oligonucleotide; inhibition, % at 4.4 µM; actives 26% (n = 1,000); AID 720531; in the data active = inhibition above about 14%
An asterisk follows results filed as active; . = not tested or not shown. Rule as the data show it, unless noted: active = inhibition above about 21%; inactive = the rest.

SMILES	ASAP1 inh	UHRF1 binding	ARFGAP1 inh	MBD2 inh	TCR CD3 inh	LEDGF integ inh	UHRF1 DNA bind	MBD2 DBD conf
Cc1c(NS(=O)(=O)c2cc(C(=O)NCC3CCCO3)cc(Cl)c2Cl)c(=O)n(-c2ccccc2)n1C (stereo not given)	-24.9	-0.2	-14.8	2.2	3.0	-1.3	.	.
CC(C)(C)[C@H]1COC(=O)CC/C=C\C[C@@H](CC(=O)N(CCO)Cc2ccccc2)C(=O)N1	7.9	0.1	5.2	-1.8	2.7	2.1	.	.
Cc1cccc(C)c1NC(=O)C1c2cccc[n+]2CC(=O)N1Cc1cccs1 (stereo not given)	7.8	-0.7	1.9	46.4*	-3.1	-0.6	1.3	3.2
Cc1ccccc1-n1ncc2c1CC(C)(C)CC2NC(=O)CCCN1CCCC1=O (stereo not given)	-3.9	-0.3	4.3	-1.4	4.4	3.3	.	.
CCN1C(=O)CC(N2CCC(C(=O)N3CCOCC3)CC2)C1=O (stereo not given)	0.2	22.7*	1.5	15.2*	-6.8	0.6	8.2	3.0
CN(CCc1ccccc1)C(=O)c1ccc(NC(=O)Cc2ccc(NC(=O)C3CCCN(C(=O)C4CCC4)C3)cc2)cc1 (stereo not given)	-3.2	0.4	-6.9	2.0	2.1	-2.9	.	.
CCOC(=O)Nc1nc(-c2ccc(Cl)cc2Cl)cs1	11.0	20.3	-8.5	13.3*	2.7	6.2	25.8*	8.4
COc1ccccc1CNc1nc(C)c(C(C)=O)s1	11.8	-2.7	1.3	-8.0	7.5	5.4	.	.
CC(C)(CN1CCCN(CC(C)(C)C(=O)O)C1=O)C(=O)O	6.4	0.6	10.8	-0.6	-9.8	-1.9	.	.
CC1(C(=O)NS(=O)(=O)c2cccc(C#N)c2)CCN1C(=O)c1cccc2ccccc12 (stereo not given)	5.7	1.5	1.5	-2.5	-2.0	1.5	.	.
CC(C)C(NS(=O)(=O)c1cccc2nsnc12)C(=O)N1CCn2c1nc1ccccc12 (stereo not given)	9.1	-0.4	14.9	14.2*	11.6	-2.2	2.4	-0.3
CCOC(=O)N1CCN(C(=O)c2ccc(C#CC3(O)CCCCC3)cc2)CC1	-4.1	25.9*	2.4	14.7*	-5.8	8.0	10.9	0.7
O=C(CNC(c1ccccc1)c1ccccc1)Nc1c(F)cccc1F	3.3	7.0	-3.2	-4.5	0.6	1.1	.	.
Clc1ccc(Nc2nc(-c3ccncc3)cs2)cc1	10.2	-0.4	11.7	-1.7	2.1	-1.8	.	.
N=c1oc2cc(O)ccc2cc1C(=O)Nc1ccc(Cl)cc1	7.2	3.4	4.4	14.2*	-4.0	-1.1	6.7	3.7
O=S(=O)(c1ccccc1)c1nc(-c2ccccc2Cl)oc1NCCN1CCOCC1	5.9	0.6	8.7	-1.8	0.9	3.4	.	.
Cc1ccc(N(CN2CCCC2=O)C(=O)c2ccccc2)cc1	2.9	-3.7	1.0	17.1*	-0.4	-0.9	7.7	5.1
Nc1c(C(=O)NCC(O)c2ccccc2)cnn1-c1ccccc1 (stereo not given)	.	1.3	.	-3.1	.	5.8	.	.
CN(C)/C=C1\N=C(c2ccc(Cl)cc2Cl)OC1=O	-8.5	18.0	12.3	16.4*	-5.2	2.4	7.1	3.6
CCCc1nc2ccc(C(=O)OC)cn2c1Cc1cccc(F)c1	-8.3	25.8*	9.5	17.4*	-5.1	4.5	9.6	4.8
COC(=O)c1cc(OC)nc(OC)c1	-1.9	1.1	8.2	1.3	-10.0	-0.8	.	.
